The full list was thinned out, with hits kept by preference.
H69AR inhibit = growth inhibitors of human H69AR lung tumor cells | viability, % at 10 µM | 85,000 compounds, 6% hits | H69AR lung tumor viability, ATP luminescence, 72 h; stronger effect = lower value | AID 598;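 active = viability at or below 40%; inactive = viability above 40%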;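 also: multidrug resistant small cell line overexpressing MRP-1 efflux transporter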
Fibroblast inh = blocks proliferation of human lung fibroblasts; LL 47 human lung fibroblast viability, ATP luminescence; stronger effect = lower value; viability, % at 10 µM; 85,000 compounds, 1.1% hits;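 active = viability at or below 50% in the single dose screen; inactive = viability above 50%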;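 also: compound exposure lasted 72 h before the ATP readout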
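Material: human lung fibroblast line LL 47, low passage; Evaluation: viability percentage against median untreated-cell control; Buffer or medium: 15% FBS in IMEM; Incubation: 72 h compound exposure at 37 °C after overnight plating; Dosing: 0.1% DMSO in all compound wells; Measured by: CellTiter-Glo luminescence.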
bCat KO growth = beta-catenin-lacking colon tumor cell growth suppression; HCT116 beta-catenin knockout viability, CellTiter-Glo, 60 h; stronger effect = lower value; viability, % at 10 µM; 140,000 compounds, 1.5% hits; AID 818;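 active = viability at or under a set limit, the compound median less 4 SD, cut at about 6% in these data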
PTEN del growth = growth suppressors of cells with PTEN tumor suppressor deletion | HCT116 PTEN-null viability, CellTiter-Glo, 60 h; stronger effect = lower value | viability, % at 10 µM | 140,000 compounds, 1.2% hits | AID 827;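 active = viability at or below a set limit, 4 SD under the median of all tested compounds, cut at about 3.7% in these data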;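 also: PTEN knockout HCT116 line with beta catenin targeted HCT116 as companion control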
HUVEC prolif 384 = human endothelial cell proliferation inhibition. HUVEC proliferation, CellTiter-Glo luminescence, 72 h; stronger effect = lower value. viability, % at 10 µM (by protocol). 86,000 compounds, 1.1% hits. AID 648;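 active = viability at or below 30%; inactive = viability above 30%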
Of the large screens only hits and unclear results are named; the others gave an inactive call.

CCOc1ccccc1/C=N/Nc1ccccc1[N+](=O)[O-]	none (no result: H69AR inhibit, Fibroblast inh, HUVEC prolif 384)
Cc1cc2nc(C)n(CCCN)c2cc1C	H69AR inhibit 13
CN1CCN(c2nc(Nc3cccc(C(F)(F)F)c3)nc(N3CCOCC3)n2)CC1	HUVEC prolif 384 9.8 (no result: Fibroblast inh)
CCOC(=O)COc1ccc2ccccc2c1/C=C/[N+](=O)[O-]	bCat KO growth 3.3, PTEN del growth 2.6 (no result: H69AR inhibit, Fibroblast inh, HUVEC prolif 384)
CCOc1cc2c(cc1OCC)C(c1cc(OC)c(O)c(OC)c1)NCC2 (stereo unspecified)	none (no result: bCat KO growth, PTEN del growth)
CCCCOC(=O)c1ccc(NC(=O)/C=C/c2cccs2)cc1	none (no result: H69AR inhibit, Fibroblast inh, HUVEC prolif 384)
Cc1ccccc1OCCCN1C(=O)C(=O)c2cccc(C)c21	H69AR inhibit 17
Cc1cc2c(c(=O)n1Cc1cccnc1)C(c1cccs1)C(C#N)=C(N)O2 (stereo unspecified)	H69AR inhibit 32
O=C(Nc1ccc(Cl)cc1)NC1CCCCC1	none
COc1ccc2c(c1)Cc1sc(NC(=O)c3ccccc3)nc1-2	H69AR inhibit 11
Cc1ccc(-c2nc(NC(=O)c3nn(C)cc3[N+](=O)[O-])sc2C)cc1C	bCat KO growth 1.6, PTEN del growth 1.4 (no result: H69AR inhibit, Fibroblast inh, HUVEC prolif 384)
CCCCNC(=O)c1sc(=S)n2c1[nH]c(=O)c1ccccc12	H69AR inhibit 26
OCCN1CCN(CCCN2c3ccccc3Sc3ccc(Cl)cc32)CC1	H69AR inhibit 1.5, Fibroblast inh 28, bCat KO growth 1.5, PTEN del growth 2.3, HUVEC prolif 384 1.8
CC1CN=C(N(C(=O)Nc2ccccc2)c2ccc(F)cc2)S1 (stereo unspecified)	none
COc1ccc(-c2cc(-c3ccc(OC)cc3)c(C#N)c(SC)n2)cc1	none
Cc1ccc(C(C)C)c(OCc2ccc(C(=O)N/N=C/c3ccc(O)c(O)c3)cc2)c1	none (no result: H69AR inhibit, Fibroblast inh, HUVEC prolif 384)
COc1ccc(NC(=O)Cn2nnc(-c3ccccc3NC(=O)c3ccco3)n2)cc1	H69AR inhibit 4.3, Fibroblast inh 48, HUVEC prolif 384 21
Cc1nn(-c2ccccc2)c2nc(-c3ccncc3)cc(C(=O)NCc3ccco3)c12	H69AR inhibit 31
CCCS(=O)(=O)c1nnnn1-c1cccc(OC)c1	H69AR inhibit 1.1, Fibroblast inh 12, bCat KO growth 1.4, PTEN del growth 1.3
CCOC(=O)CCS(=O)(=O)c1nc(-c2ccccc2)cc(C(F)(F)F)n1	H69AR inhibit 0.8, Fibroblast inh 3.0, HUVEC prolif 384 28
O=C(NCc1ccc(Cl)cc1)c1noc2c1CCCCC2	none
CSc1nc2ccccc2n1Cc1c(Cl)cccc1Cl	H69AR inhibit 35.6
Cc1cc(C)cc(N(C(C)C(=O)NCCC2=CCCCC2)S(C)(=O)=O)c1 (stereo unspecified)	none
COc1cc(/C=C/C(=O)O)cc(S(=O)(=O)NCCO)c1OC	none (no result: H69AR inhibit, Fibroblast inh, HUVEC prolif 384)
[O-][n+]1cccc2ncc3cscc3c21	none (no result: H69AR inhibit, Fibroblast inh, HUVEC prolif 384)
Cc1c(CN(C)C)c2c(n1Cc1ccccc1)C(=O)c1ccccc1-2	H69AR inhibit 38
COc1ccc(-n2ncc3c(N4CCCCC4)ncnc32)cc1	H69AR inhibit 39
O=C(O)CCc1nc2cccnc2n1Cc1ccccc1	none
CCOc1ccc(C(=O)CC(=O)C(=O)NCCc2ccc(OC)c(OC)c2)cc1	none (no result: H69AR inhibit, Fibroblast inh, HUVEC prolif 384)
CC1CC(C)CN(Cc2nc(N)nc(Nc3ccc4ccccc4c3)n2)C1 (stereo unspecified)	H69AR inhibit 12
CCOc1ccccc1NC(=O)CN(c1ccc(OC)cc1)S(=O)(=O)c1c(C)noc1C	Fibroblast inh 47
O=C(c1cncc(Br)c1)N1CCCc2ccccc21	none
CCN1C(=O)C(O)(C2COC(C)(C)CC2=O)c2ccccc21 (stereo unspecified)	none
C/C(O)=C(\C#N)c1nc2ccccc2[nH]1	none (no result: H69AR inhibit, Fibroblast inh, HUVEC prolif 384)
CS(=O)c1nc(-c2ccc(Br)cc2)cc(-c2ccccc2)c1C#N (stereo unspecified)	H69AR inhibit 1.5, Fibroblast inh 6.6, bCat KO growth 1.8, PTEN del growth 1.8, HUVEC prolif 384 9.9
Cc1[nH]c(=S)sc1Cc1ccc(F)cc1	none (no result: H69AR inhibit, Fibroblast inh, HUVEC prolif 384)
CC(C(=O)Nc1ccc(F)c(F)c1F)N(C)CC(=O)Nc1ccccc1Br (stereo unspecified)	none (no result: H69AR inhibit, Fibroblast inh, HUVEC prolif 384)
Cc1ccc2nc3c(cc(C(=O)NCc4ccccc4)c(=N)n3CCCn3ccnc3)c(=O)n2c1	none (no result: bCat KO growth, PTEN del growth)
CCn1nc(C)c(C2C(C#N)=C(N)OC3=C2C(=O)CC(C)(C)C3)c1C (stereo unspecified)	none (no result: H69AR inhibit, Fibroblast inh, HUVEC prolif 384)
COc1ccc(-n2nnnc2SCC(=O)c2cccc(OC)c2)cc1	none
COc1ccc(CC(=O)Nc2nc3ccccc3s2)cc1S(=O)(=O)N1CCOCC1	none
CNC(=O)[C@@]1(C)C=C[C@@H](Cc2ccccc2)N1C(=O)OC	none (no result: H69AR inhibit, Fibroblast inh, HUVEC prolif 384)
O=C(CCn1cnc(-c2ccccc2)c1-c1ccccc1)N/N=C/c1ccccc1O	none (no result: H69AR inhibit, Fibroblast inh, HUVEC prolif 384)
CC(O)/C=C/c1ccc2ccccc2n1 (stereo unspecified)	H69AR inhibit 23
CCOC(=O)Cc1csc(NC(=O)CSc2nnnn2-c2ccc(C)cc2C)n1	none
Cc1cc2c(N=NC(=O)C3CC3c3ccccc3)c(O)[nH]c2cc1Br (stereo unspecified)	none (no result: H69AR inhibit, Fibroblast inh, HUVEC prolif 384)
CCN(CC)S(=O)(=O)c1cccc(-c2nnc(SCC(=O)c3cc(C)n(C4CC4)c3C)o2)c1	none (no result: bCat KO growth, PTEN del growth)
COc1ccc(NC(=O)Cn2nnc(-c3ccccc3N)n2)cc1OC	none
O=C(Nc1ccccc1-c1nc2ccccc2s1)c1ccc(Br)o1	H69AR inhibit 15
CC1CCN(C(=O)CCNC(=O)Cn2cnc3sc4c(c3c2=O)CCCC4)CC1	none
Cc1ccc(S(=O)(=O)Nc2cccc3ncccc23)s1	bCat KO growth 1.5, PTEN del growth 1.5 (no result: H69AR inhibit, Fibroblast inh, HUVEC prolif 384)
Cc1cc(C)c(S(=O)(=O)Nc2cccc3nsnc23)c(C)c1	H69AR inhibit 2.5
O=C(CCNc1ccc(F)c(Cl)c1)c1ccco1	H69AR inhibit 1.8, bCat KO growth 2.2
COc1ccc(-c2[nH]c3ccccc3c2SCCNC(=O)c2ccccc2)cc1	none (no result: H69AR inhibit, Fibroblast inh, HUVEC prolif 384)
N#CCSc1nc2cc(C(=O)N3CCC(C(N)=O)CC3)ccc2c2nc3ccccc3n12	bCat KO growth 5.0
COc1ccc(/C=C/C(=O)OCC(=O)Nc2ccc(Cl)c(S(=O)(=O)N(C)C)c2)cc1OC	none (no result: H69AR inhibit, Fibroblast inh, HUVEC prolif 384)
Cc1oc2c(c1C(=O)c1ccccc1)C(=O)C(=O)c1ccccc1-2	H69AR inhibit 1.4, Fibroblast inh 2.1, bCat KO growth 1.2, PTEN del growth 1.5, HUVEC prolif 384 3.1
COc1ccc2cc3cc(C(=O)NCc4ccco4)oc3nc2c1	none
COc1ccc(CCn2c(C)cc(C(=O)CSc3nnnn3-c3ccccc3)c2C)cc1OC	none
CCOc1ncccc1C(=O)Nc1cccc(C(=O)Nc2cccc(S(=O)(=O)CCO)c2)c1	H69AR inhibit 30
Cc1cc(O)c(C2=Nc3ccccc3SC(c3ccc(Cl)cc3)C2)c(=O)o1 (stereo unspecified)	none (no result: H69AR inhibit, Fibroblast inh, HUVEC prolif 384)
COc1ccccc1NC(C)C(=O)Nc1ccc(C(C)=O)cc1 (stereo unspecified)	none (no result: H69AR inhibit, Fibroblast inh, HUVEC prolif 384)

Assay outcomes from PubChem.
